The text below walks through data of ChEMBL document CHEMBL1133465, “[Pro(3)]Dyn A(1-11)-NH(2): a dynorphin analogue with high selectivity for the kappa opioid receptor” (J Med Chem, 2000).

Assay [1] addresses T1, Kappa-type opioid receptor (Homo sapiens, UniProt P41145). The assay can be described thus: Binding affinity towards cloned human Opioid receptor kappa 1 in CHO cell membranes. It counts as cell-based.
The target in another assay is Mu-type opioid receptor (Homo sapiens, UniProt P35372). Nature of the assay: Binding affinity towards cloned human Opioid receptor mu 1 in CHO cell membranes. It counts as cell-based. In outline: (§1)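 Membranes from CHO cells stably expressing cloned human µ, δ or κ receptors in 50 mM Tris-HCl pH 7.8 with EGTA, MgCl2 and protease inhibitors. 50-100 µg protein with 1.0 nM [3H]diprenorphine, 60 min at room temperature. Filtered on PEI/BSA-treated GF/B and counted by scintillation. Nonspecific binding with 10 µM naloxone. Four-parameter one-site fit, Ki by Cheng-Prusoff.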
Chain of Mu-type opioid receptor (P35372 whole entry): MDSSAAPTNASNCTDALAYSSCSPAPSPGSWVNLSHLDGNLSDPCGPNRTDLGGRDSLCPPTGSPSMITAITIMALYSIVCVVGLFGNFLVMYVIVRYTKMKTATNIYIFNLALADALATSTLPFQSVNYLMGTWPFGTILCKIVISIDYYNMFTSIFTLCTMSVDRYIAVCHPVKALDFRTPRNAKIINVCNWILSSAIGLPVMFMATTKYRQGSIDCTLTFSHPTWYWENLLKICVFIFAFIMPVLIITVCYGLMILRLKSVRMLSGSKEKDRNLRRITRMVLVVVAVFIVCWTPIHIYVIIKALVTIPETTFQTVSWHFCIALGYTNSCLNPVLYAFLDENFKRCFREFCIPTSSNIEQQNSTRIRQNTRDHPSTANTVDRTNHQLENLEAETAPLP

The target in assay [2] is T1, Kappa-type opioid receptor. Nature of the assay: Human Opioid receptor kappa 1 mediated stimulation of [35S]- GTPgammaS binding in CHO cells (Agonist potency). It is filed as cell-based. Put shortly:
(§2)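 κ-expressing CHO membranes (50-150 µg) in 50 mM Tris HCl pH 7.8 with 80-100 pM [35S]GTPγS, 30 µM GDP, 100 mM NaCl and 5.0 mM MgCl2, 1 h at 30 °C. Filtered and counted. Agonist concentration series gave EC50 by nonlinear regression. Maximal response at 10 µM expressed relative to U50,488 set as 100%.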
A general note: GTPγS resists hydrolysis and so accumulates on activated G proteins.

For assay [3], the target named is T2, Delta-type opioid receptor (Homo sapiens, UniProt P41143). Nature of the assay: (§3) Binding affinity towards cloned human Opioid receptor delta 1 in CHO cell membranes. It counts as cell-based. Put shortly: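 Membranes from CHO cells stably expressing cloned human δ receptor; 50-100 µg protein. […] Nonspecific binding with 10 µM naloxone. Filter-bound counts; Ki via Cheng-Prusoff from a one-site fit.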
T2 sequence (P41143 whole entry): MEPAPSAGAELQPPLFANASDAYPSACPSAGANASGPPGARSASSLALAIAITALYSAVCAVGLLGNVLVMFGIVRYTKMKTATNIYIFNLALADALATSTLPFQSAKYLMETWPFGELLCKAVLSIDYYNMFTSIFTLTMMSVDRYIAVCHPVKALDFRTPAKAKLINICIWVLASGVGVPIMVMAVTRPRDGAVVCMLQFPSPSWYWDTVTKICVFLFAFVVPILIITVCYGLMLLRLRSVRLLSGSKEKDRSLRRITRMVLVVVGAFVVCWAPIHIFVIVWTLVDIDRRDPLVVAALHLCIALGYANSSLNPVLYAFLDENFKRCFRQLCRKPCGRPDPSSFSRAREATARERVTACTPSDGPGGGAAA

In assay [4] the target is T1, Kappa-type opioid receptor. Nature of the assay: Human kOpioid receptor kappa 1 mediated stimulation of [35S]- GTPgammaS binding in CHO cells (Agonist potency). It counts as cell-based. Put shortly: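 Human κ-CHO membranes (50-150 µg) with 80-100 pM [35S]GTPγS, 30 µM GDP and 100 mM NaCl in Tris-HCl pH 7.8; 1 h at 30 °C, then filtration and counting. EC50 from a nonlinear fit of an agonist concentration series. Maximal response at 10 µM expressed relative to U50,488 (100%).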

For assay [5], the species on record is Cavia porcellus. The assay can be described thus: Tested for antagonist activity in guinea pig ileum by (GPI) assay. It counts as functional, organism-based. Put shortly: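 Electrically evoked contractions of guinea pig ileum. Ke calculated from IC50 of reference agonist (U50,488 or [D-Ala3]Dyn A(1-11)-NH2), measured with and without a fixed concentration of antagonist.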

A short description of assay [6]: Tested for maximum agonist response at concentration 10 uM, relative to that with standard agonist U50,488. It is filed as functional. Put shortly: as §2
In assay [7] the target is T2, Delta-type opioid receptor. The assay is described as §3. It counts as cell-based. In outline:
as §1
The source holds these as a separate data set.

Assay [8] is described as follows: Antagonist activity determined in the [35S]GTP-gamma-S, binding assay relative to 50 nM U50,488. It counts as functional.
The species named for assay [9] is Cavia porcellus. The assay can be described thus: Antagonist activity determined in the guinea pig assay against U50,488 at 1 uM. It counts as functional. Put shortly:
(§4)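 Electrically stimulated guinea pig ileum. Antagonist held at a fixed concentration of 1 µM. IC50 of the reference agonist (U50,488 or [D-Ala3]Dyn A(1-11)-NH2, as the line names) was measured with and without antagonist. Ke was calculated from the shift.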

The species named for assay [10] is Cavia porcellus. The assay can be described thus: Antagonist activity determined in the guinea pig assay against [D-Ala3] Dyn A (1-11)-NH2 at 1 uM. It counts as functional. In outline:
as §4

Assay [11] can be described thus: Antagonist activity determined in the [35S]GTP-gamma-S, binding assay relative to 25 nM [D-Ala3] Dyn A (1-11)-NH2. It is filed as functional.
Assay [12] has as its target T1, Kappa-type opioid receptor. Nature of the assay: Binding affinity at Opioid receptor kappa 1 by to cloned human opioid receptors expressed in CHO cell membranes. Put shortly:
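Membranes from CHO cells stably expressing cloned human κ receptor; 50-100 µg protein in 50 mM Tris-HCl pH 7.8 with EGTA, MgCl2 and protease inhibitors. […] Nonspecific binding with 10 µM naloxone. Filtration and scintillation counting; Ki by Cheng-Prusoff.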

For assay [13], the species on record is Cavia porcellus. The assay can be described thus: Tested for agonist or antagonist properties in guinea pig ileum by (GPI) assay.
The species entered for assay [14] is Cavia porcellus. The assay can be described thus: Tested for agonist or antagonist properties in guinea pig ileum a (GPI) assay. It is filed as functional, organism-based.
Assay [15] addresses T1, Kappa-type opioid receptor. The assay can be described thus: Binding affinity of Opioid receptor kappa 1 to cloned human opioid receptor in CHO cell membrane. It is filed as cell-based. Put shortly: as §1

T1 sequence (P41145 whole entry): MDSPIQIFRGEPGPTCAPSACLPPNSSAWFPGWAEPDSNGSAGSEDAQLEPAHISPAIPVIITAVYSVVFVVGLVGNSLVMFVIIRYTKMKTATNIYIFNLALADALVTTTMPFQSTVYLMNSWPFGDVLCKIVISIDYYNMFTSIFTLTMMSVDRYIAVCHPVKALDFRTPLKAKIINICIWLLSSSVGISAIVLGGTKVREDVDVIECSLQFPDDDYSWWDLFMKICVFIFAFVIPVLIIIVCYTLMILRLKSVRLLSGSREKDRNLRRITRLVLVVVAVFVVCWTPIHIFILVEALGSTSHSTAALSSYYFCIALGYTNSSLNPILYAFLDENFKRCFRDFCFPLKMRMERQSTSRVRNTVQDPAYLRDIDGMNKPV

As for `CC[C@H](C)[C@H](NC(=O)[C@H](CCCNC(=N)N)NC(=O)[C@H](CCCNC(=N)N)NC(=O)[C@H](CC(C)C)NC(=O)[C@H](Cc1ccccc1)NC(=O)[C@@H](C)NC(=O)CNC(=O)[C@@H](N)Cc1ccc(O)cc1)C(=O)N[C@@H](CCCNC(=N)N)C(=O)N1CCC[C@H]1C(=O)N[C@@H](CCCCN)C(N)=O`, the inhibition constant Ki (as a rule, the equilibrium dissociation constant of an inhibitor or competing ligand from its target) in assay [1] was determined as 0.15 nM; at Mu-type opioid receptor, 67 nM. For the same compound, the midpoint of the response in assay [2], the EC50, lay at 6.1 nM.
For `CC[C@H](C)[C@H](NC(=O)[C@H](CCCN=C(N)N)NC(=O)[C@H](CCCN=C(N)N)NC(=O)[C@H](CC(C)C)NC(=O)[C@H](Cc1ccccc1)NC(=O)CNC(=O)CNC(=O)[C@@H](N)Cc1ccc(O)cc1)C(=O)N[C@@H](CCCN=C(N)N)C(=O)N1CCC[C@H]1C(=O)N[C@@H](CCCCN)C(N)=O`, the figures for the Ki (in assay [1]; in [3]; at Mu-type opioid receptor) were 0.074 nM, 2.9 nM and 7.6 nM, respectively. Besides, the response in assay [4] was half-maximal at 0.74 nM (EC50). Also, it took 0.376 nM to reach half-maximal inhibition in the assay listed under Cavia porcellus [5] (IC50). The compound further had a Max agonist response in [6] of 73%.
Take `CC[C@H](C)[C@H](NC(=O)[C@H](CCCN=C(N)N)NC(=O)[C@H](CCCN=C(N)N)NC(=O)[C@H](CC(C)C)NC(=O)[C@H](Cc1ccccc1)NC(=O)CNC(=O)[C@H]1CCCN1C(=O)[C@@H](N)Cc1ccc(O)cc1)C(=O)N[C@@H](CCCN=C(N)N)C(=O)N1CCC[C@H]1C(=O)N[C@@H](CCCCN)C(N)=O`: the Ki in assay [1] is 65 nM; in assay [7], 3.9 µM; on Mu-type opioid receptor, 1700 nM. For the same compound, in assay [8], the IC50 – broadly, the concentration needed to halve the response being measured – amounted to 940 nM.
As for `Oc1ccc2c3c1O[C@H]1c4[nH]c5c(c4C[C@@]4(O)[C@@H](C2)N(CC2CC2)CC[C@]314)C[C@@]1(O)[C@H]2Cc3ccc(O)c4c3[C@@]1(CCN2CC1CC1)[C@H]5O4` [NORBINALTORPHIMINE], the Ke in the assay listed under Cavia porcellus [9] was found to be 0.357 nM; in the assay filed under Cavia porcellus [10] it was 0.572 nM. Further, the IC50 in [11] came out at 4.7 nM; in assay [8] it was 4.6 nM.
On to `CC[C@H](C)[C@H](NC(=O)[C@H](CCCN=C(N)N)NC(=O)[C@H](CCCN=C(N)N)NC(=O)[C@H](CC(C)C)NC(=O)[C@H](Cc1ccccc1)NC(=O)[C@@H]1CCCN1C(=O)CNC(=O)[C@@H](N)Cc1ccc(O)cc1)C(=O)N[C@@H](CCCN=C(N)N)C(=O)N1CCC[C@H]1C(=O)N[C@@H](CCCCN)C(N)=O`, for which the Ki in [1] is 2.7 nM; in assay [7] it was 8.8 µM; on Mu-type opioid receptor, 5700 nM; in assay [12], 7.5 nM. In addition, the IC50 in [11] came to 1400 nM; in [8], 380 nM.
For `CC[C@H](C)[C@H](NC(=O)[C@H](CCCN=C(N)N)NC(=O)[C@H](CCCN=C(N)N)NC(=O)[C@H](CC(C)C)NC(=O)[C@H](Cc1ccccc1)NC(=O)[C@H]1CCCN1C(=O)CNC(=O)[C@@H](N)Cc1ccc(O)cc1)C(=O)N[C@@H](CCCN=C(N)N)C(=O)N1CCC[C@H]1C(=O)N[C@@H](CCCCN)C(N)=O`, the Ki is 160 nM in assay [1], 7.1 µM in assay [7] and 8300 nM at Mu-type opioid receptor. Moreover, the IC50 in [8] is 2200 nM.
Turning to `CC[C@H](C)[C@H](NC(=O)[C@H](CCCN=C(N)N)NC(=O)[C@H](CCCN=C(N)N)NC(=O)[C@H](CC(C)C)NC(=O)[C@H](Cc1ccccc1)NC(=O)[C@@H](C)NC(=O)CNC(=O)[C@@H](N)Cc1ccc(O)cc1)C(=O)N[C@@H](CCCN=C(N)N)C(=O)N1CCC[C@H]1C(=O)N[C@@H](CCCCN)C(N)=O`, the IC50 in the assay listed under Cavia porcellus [13] came out at 2.38 nM.
`CCC[C@H](NC(=O)[C@H](Cc1ccccc1)NC(=O)CNC(=O)CNC(=O)[C@H](Cc1ccc(O)cc1)NCc1ccccc1)C(=O)N[C@@H](CCCN=C(N)N)C(=O)N[C@@H](CCCN=C(N)N)C(=O)N[C@H](C(=O)N[C@@H](CCCN=C(N)N)C(=O)N1CCCC1C(=O)N[C@@H](CCCCN)C(N)=O)[C@@H](C)CC` (stereo in doubt): the IC50 in the assay listed under Cavia porcellus [14] stood at 990 nM.
Take `CC[C@H](C)[C@H](NC(=O)[C@H](CCCNC(=N)N)NC(=O)[C@H](CCCNC(=N)N)NC(=O)[C@H](CC(C)C)NC(=O)[C@H](Cc1ccccc1)NC(=O)CNC(=O)[C@@H]1CCCN1C(=O)[C@@H](N)Cc1ccc(O)cc1)C(=O)N[C@@H](CCCNC(=N)N)C(=O)N1CCC[C@H]1C(=O)N[C@@H](CCCCN)C(N)=O`: the Ki was determined as 94 nM in assay [1], 6.8 µM in [7] and 3200 nM at Mu-type opioid receptor. The same compound came in with an IC50 in assay [8] of 760 nM.
Turning to `CC[C@@H](C)[C@@H](NC(=O)CNC(=O)[C@@H](N)Cc1ccc(O)cc1)C(=O)N[C@@H](Cc1ccccc1)C(=O)N[C@@H](CC(C)C)C(=O)N[C@@H](CCCN=C(N)N)C(=O)N[C@@H](CCCN=C(N)N)C(=O)N[C@H](C(=O)N[C@@H](CCCN=C(N)N)C(=O)N1CCC[C@H]1C(=O)N[C@@H](CCCCN)C(N)=O)[C@@H](C)CC`, in assay [15], affinity was put at a Ki of 55 nM.
